Source: the M2OR odorant receptor database

What was measured:
Settings in all cases: stereoisomer not certain
OR10A3 (Homo sapiens) = target: T1, OR10A3 (Homo sapiens) (UniProt P58181)
T1 sequence (whole entry): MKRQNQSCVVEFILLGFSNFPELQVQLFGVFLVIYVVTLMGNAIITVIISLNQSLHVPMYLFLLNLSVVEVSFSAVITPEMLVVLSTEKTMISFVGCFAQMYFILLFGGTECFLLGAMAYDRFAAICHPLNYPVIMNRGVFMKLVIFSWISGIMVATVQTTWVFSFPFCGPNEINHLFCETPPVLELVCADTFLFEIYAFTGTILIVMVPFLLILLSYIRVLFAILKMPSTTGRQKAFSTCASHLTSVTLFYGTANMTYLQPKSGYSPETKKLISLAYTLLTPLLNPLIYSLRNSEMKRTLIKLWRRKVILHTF
Summary of the method: (§1)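 Transient luciferase assays in mammalian cell lines were common, though methods varied by source. The values come from published papers and their supplementary material, with extra details from the original authors when needed. Responsive refers to a measured signal the original authors judged statistically different from baseline, and non-responsive (inactive) to the remainder.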

OR10A4 (Homo sapiens) = target: T2, OR10A4 (Homo sapiens) (UniProt Q9H209)
T2 sequence (whole entry): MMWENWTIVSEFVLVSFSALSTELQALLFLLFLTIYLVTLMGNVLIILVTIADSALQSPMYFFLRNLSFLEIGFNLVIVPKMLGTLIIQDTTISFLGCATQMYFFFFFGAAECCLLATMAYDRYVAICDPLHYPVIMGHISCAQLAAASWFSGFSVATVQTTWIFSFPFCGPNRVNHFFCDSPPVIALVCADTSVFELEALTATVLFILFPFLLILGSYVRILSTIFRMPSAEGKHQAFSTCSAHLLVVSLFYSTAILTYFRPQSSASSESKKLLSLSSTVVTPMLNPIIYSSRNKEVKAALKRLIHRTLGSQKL
Summary of the method: as §1

OR10A5 (Homo sapiens) = target: T3, OR10A5 (Homo sapiens) (UniProt Q9H207)
T3 sequence (whole entry): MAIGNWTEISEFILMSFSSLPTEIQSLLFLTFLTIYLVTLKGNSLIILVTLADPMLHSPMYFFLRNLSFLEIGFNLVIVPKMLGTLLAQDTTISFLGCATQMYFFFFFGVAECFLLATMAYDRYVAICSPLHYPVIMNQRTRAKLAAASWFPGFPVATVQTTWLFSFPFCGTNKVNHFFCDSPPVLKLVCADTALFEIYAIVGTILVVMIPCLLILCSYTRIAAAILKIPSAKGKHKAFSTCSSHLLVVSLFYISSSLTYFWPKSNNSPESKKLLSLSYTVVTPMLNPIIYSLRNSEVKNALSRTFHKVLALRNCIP
Summary of the method: as §1

OR10A6 (Homo sapiens) = target: T4, OR10A6 (Homo sapiens) (UniProt Q8NH74)
T4 sequence (whole entry): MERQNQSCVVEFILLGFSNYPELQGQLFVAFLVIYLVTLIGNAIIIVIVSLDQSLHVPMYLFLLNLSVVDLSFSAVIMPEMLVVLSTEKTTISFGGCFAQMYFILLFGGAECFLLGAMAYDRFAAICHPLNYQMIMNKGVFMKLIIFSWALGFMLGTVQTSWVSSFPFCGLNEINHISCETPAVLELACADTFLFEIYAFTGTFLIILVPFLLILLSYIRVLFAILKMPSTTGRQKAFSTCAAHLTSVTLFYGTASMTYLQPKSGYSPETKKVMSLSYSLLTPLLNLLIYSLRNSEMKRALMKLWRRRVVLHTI
Summary of the method: as §1

OR10A7 (Homo sapiens) = target: T5, OR10A7 (Homo sapiens) (UniProt Q8NGE5)
T5 sequence (whole entry): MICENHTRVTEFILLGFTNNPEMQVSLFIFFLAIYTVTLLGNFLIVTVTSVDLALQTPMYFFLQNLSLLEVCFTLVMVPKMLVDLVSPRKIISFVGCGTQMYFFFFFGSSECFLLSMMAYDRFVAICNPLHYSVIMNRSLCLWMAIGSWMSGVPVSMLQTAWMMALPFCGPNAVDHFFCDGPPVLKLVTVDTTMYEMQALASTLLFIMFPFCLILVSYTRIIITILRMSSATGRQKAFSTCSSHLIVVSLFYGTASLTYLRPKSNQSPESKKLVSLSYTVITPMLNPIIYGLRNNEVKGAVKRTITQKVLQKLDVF
Summary of the method: as §1

OR10AD1 (Homo sapiens) = target: T6, OR10AD1 (Homo sapiens) (UniProt Q8NGE0)
T6 sequence (whole entry): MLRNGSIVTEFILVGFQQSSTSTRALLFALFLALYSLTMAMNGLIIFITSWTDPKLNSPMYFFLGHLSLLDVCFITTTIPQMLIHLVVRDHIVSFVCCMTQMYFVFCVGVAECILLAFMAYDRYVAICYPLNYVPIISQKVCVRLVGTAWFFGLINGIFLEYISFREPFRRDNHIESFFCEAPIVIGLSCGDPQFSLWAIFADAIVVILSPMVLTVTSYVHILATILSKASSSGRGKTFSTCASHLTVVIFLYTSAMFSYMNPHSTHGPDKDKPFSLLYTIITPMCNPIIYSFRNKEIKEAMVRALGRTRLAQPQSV
Summary of the method: as §1

OR10AG1 (Homo sapiens) = target: T7, OR10AG1 (Homo sapiens) (UniProt Q8NH19)
T7 sequence (whole entry): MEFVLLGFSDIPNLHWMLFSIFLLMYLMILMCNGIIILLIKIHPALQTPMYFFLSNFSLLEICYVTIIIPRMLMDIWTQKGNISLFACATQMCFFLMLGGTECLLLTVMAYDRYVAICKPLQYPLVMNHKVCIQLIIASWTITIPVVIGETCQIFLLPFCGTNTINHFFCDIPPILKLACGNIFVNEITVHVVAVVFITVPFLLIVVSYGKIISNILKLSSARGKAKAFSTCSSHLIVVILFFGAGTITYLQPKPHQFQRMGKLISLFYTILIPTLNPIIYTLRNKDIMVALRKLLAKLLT
Summary of the method: as §1

OR10C1 (Homo sapiens) = target: T8, OR10C1 (Homo sapiens) (UniProt Q96KK4)
T8 sequence (whole entry): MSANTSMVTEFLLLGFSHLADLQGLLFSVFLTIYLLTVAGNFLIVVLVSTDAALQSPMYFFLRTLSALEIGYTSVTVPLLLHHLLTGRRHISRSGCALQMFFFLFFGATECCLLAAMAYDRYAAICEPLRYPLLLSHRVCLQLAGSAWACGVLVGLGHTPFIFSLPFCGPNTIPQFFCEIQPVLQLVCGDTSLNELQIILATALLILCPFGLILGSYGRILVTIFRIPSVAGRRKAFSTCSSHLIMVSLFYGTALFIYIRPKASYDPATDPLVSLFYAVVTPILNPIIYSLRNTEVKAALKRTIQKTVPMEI
Summary of the method: as §1

OR10D3 (Homo sapiens) = target: T9, OR10D3 (Homo sapiens) (UniProt Q8NH80)
T9 sequence (whole entry): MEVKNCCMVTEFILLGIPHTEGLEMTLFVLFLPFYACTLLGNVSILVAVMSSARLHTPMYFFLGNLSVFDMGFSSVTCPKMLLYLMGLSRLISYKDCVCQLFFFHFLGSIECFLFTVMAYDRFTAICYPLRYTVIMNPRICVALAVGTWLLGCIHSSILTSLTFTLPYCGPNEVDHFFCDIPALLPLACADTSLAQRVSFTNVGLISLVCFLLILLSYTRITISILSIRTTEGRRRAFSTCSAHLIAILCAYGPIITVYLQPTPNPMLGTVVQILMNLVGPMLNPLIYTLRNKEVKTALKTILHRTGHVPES
Summary of the method: as §1

OR10AC1 (Homo sapiens) = OR10AC1 (Homo sapiens) (UniProt Q8NH08)
Chain of OR10AC1 (Homo sapiens) (Q8NH08 whole entry): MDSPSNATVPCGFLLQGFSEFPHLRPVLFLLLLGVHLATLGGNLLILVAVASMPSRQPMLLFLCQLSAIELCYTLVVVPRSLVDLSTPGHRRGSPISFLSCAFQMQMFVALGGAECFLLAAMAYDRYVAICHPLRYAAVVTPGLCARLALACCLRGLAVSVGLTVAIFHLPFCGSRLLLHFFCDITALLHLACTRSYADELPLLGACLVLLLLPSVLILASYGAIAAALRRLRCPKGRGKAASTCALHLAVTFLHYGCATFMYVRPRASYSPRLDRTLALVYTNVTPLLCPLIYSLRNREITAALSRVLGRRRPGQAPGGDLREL
Summary of the method: as §1

Measured: odorant receptor agonist call;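 note: active if original authors judged signal statistically different from baseline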

CC1=C(O)C(=O)C(C)O1 (stereo unspecified)
not listed: OR10AC1 (Homo sapiens)
inactive: all other assays above

CCCCCC(=O)C(C)C(C)=O (stereo unspecified)
not listed: OR10AC1 (Homo sapiens)
inactive: all other assays above

CC1(C)CC(=O)CC(=O)C1
inactive: OR10A7 (Homo sapiens)

CC1=C(O)C(=O)OC1C (stereo unspecified)
not listed: OR10AC1 (Homo sapiens)
inactive: all other assays above

CC1=NC(C)C(C)S1 (stereo unspecified)
not listed: OR10AC1 (Homo sapiens)
inactive: all other assays above

CCCCCC(S)C(C)CO (stereo unspecified)
not listed: OR10AC1 (Homo sapiens)
inactive: all other assays above

CC(=O)c1c(C)c([N+](=O)[O-])c(C(C)(C)C)c([N+](=O)[O-])c1C
not listed: OR10A3 (Homo sapiens) | OR10D3 (Homo sapiens)
inactive: all other assays above

CC(CO)CS (stereo unspecified)
not listed: OR10AC1 (Homo sapiens)
inactive: all other assays above

CCC1OC(=O)C(O)=C1C (stereo unspecified)
not listed: OR10AC1 (Homo sapiens)
inactive: all other assays above

Cc1cnc(C)c(C)n1
not listed: OR10AC1 (Homo sapiens)
inactive: all other assays above

CC(C)CS
inactive: OR10A7 (Homo sapiens)

CCCCC(S)C(C)CO (stereo unspecified)
not listed: OR10AC1 (Homo sapiens)
inactive: all other assays above

CCCCCCC=CCCC=O
not listed: OR10AC1 (Homo sapiens)
inactive: all other assays above

CCCC(S)CCOC(C)=O (stereo unspecified)
not listed: OR10AC1 (Homo sapiens)
inactive: all other assays above

CCC1OC(C)=C(O)C1=O (stereo unspecified)
not listed: OR10AC1 (Homo sapiens)
inactive: all other assays above

CCC(S)C(C)CO (stereo unspecified)
not listed: OR10AC1 (Homo sapiens)
inactive: all other assays above

CCC(=O)OCCCc1ccccc1
inactive: OR10A6 (Homo sapiens)

CC1CCCCCCCCCCCCC(=O)C1 (stereo unspecified)
not listed: OR10A3 (Homo sapiens) | OR10D3 (Homo sapiens)
inactive: all other assays above
